Tests used:
[1] = molecular target: T1, Prostaglandin G/H synthase 2 (Homo sapiens) (UniProt P35354); details: Blood; at 1 µM
T1 sequence (whole entry): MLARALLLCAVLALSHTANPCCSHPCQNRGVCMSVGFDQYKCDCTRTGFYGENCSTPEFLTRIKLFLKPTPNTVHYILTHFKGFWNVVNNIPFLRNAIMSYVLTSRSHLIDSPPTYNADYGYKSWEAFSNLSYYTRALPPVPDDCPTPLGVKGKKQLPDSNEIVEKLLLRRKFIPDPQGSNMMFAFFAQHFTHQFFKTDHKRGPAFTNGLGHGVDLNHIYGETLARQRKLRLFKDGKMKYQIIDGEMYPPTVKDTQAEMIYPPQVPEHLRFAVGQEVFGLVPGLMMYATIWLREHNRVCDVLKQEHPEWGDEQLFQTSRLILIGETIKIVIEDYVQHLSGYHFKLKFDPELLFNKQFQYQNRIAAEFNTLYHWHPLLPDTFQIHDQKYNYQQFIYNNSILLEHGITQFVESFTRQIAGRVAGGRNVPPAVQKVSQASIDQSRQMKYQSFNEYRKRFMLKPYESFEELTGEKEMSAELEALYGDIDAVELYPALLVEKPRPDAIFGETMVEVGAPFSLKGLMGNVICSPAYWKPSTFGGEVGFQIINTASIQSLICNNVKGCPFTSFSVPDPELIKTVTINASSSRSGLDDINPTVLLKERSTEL

[2] = molecular target: T2, Prostaglandin G/H synthase 1 (Homo sapiens, UniProt P23219); test: In vitro average percent uM in human whole blood by human whole blood assay; format: tissue-based; details: concentration not given here
[3] = molecular target: T1, Prostaglandin G/H synthase 2 (Homo sapiens); details: at 1 µM
[4] = molecular target: T1, Prostaglandin G/H synthase 2 (Homo sapiens); details: Blood; at 10 µM
[5] = molecular target: T3, Prostaglandin G/H synthase 1 (Ovis aries) (UniProt P05979); test: Compound was tested for in vitro inhibition of recombinant ovine Prostaglandin G/H synthase 1 (COX-1) at a concentration of 100 uM
T3 sequence (whole entry): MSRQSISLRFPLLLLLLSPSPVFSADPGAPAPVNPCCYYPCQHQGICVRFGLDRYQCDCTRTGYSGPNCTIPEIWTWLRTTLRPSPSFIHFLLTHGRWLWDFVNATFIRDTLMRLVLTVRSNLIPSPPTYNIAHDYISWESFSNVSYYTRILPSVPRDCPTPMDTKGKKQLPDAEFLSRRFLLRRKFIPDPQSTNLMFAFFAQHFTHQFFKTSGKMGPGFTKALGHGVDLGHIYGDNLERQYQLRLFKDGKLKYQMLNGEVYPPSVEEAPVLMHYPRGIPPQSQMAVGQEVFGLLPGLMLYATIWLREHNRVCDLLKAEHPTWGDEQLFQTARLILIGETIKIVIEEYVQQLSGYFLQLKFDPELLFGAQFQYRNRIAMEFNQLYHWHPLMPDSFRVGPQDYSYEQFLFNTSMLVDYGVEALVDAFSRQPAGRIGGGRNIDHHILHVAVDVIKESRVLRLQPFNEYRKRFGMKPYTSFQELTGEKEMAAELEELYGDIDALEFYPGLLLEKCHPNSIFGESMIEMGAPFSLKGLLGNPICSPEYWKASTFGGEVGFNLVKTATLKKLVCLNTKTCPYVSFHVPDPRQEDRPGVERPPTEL
In short: (§1)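 Supplied recombinant ovine COX-1 (5 units) preincubated 2 min at 25 °C in 0.1 M Tris-HCl pH 8.0 with 5 mM EDTA, 2 mM phenol and heme; compound or DMSO added, 20 min at 25 °C; started with 10 mM arachidonic acid stock, 2 min at 37 °C; stopped with HCl, SnCl2 reduction; prostaglandins by EIA; percent inhibition versus solvent control.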

[6] = molecular target: T1, Prostaglandin G/H synthase 2 (Homo sapiens); details: at 10 µM
[7] = molecular target: T2, Prostaglandin G/H synthase 1; details: at 100 µM
[8] = molecular target: T2, Prostaglandin G/H synthase 1; test: Compound was tested for the inhibition of recombinant human Prostaglandin G/H synthase 1 (COX-1)
[9] = molecular target: T2, Prostaglandin G/H synthase 1; test: In vitro average percent Inhibition of Prostaglandin G/H synthase 1 (COX-1) at a concentration of 100 uM determined in human whole blood by human whole blood (HWB) assay; format: tissue-based
[10] = molecular target: T2, Prostaglandin G/H synthase 1; test: Compound was tested for the inhibition of human Prostaglandin G/H synthase 1 (COX-1) in human whole blood; format: tissue-based
[11] = molecular target: T4, Prostaglandin G/H synthase 2 (Homo sapiens, UniProt P35354); test: Compound was tested for the inhibition of recombinant human Prostaglandin G/H synthase 2 (COX-2)
T4 sequence (P35354 whole entry): T1 sequence (whole entry)

[12] = molecular target: T1, Prostaglandin G/H synthase 2 (Homo sapiens); test: In vitro average percent Inhibition of Prostaglandin G/H synthase 2 (COX-2) at a concentration of 1 uM determined in human whole blood by human whole blood assay; format: tissue-based
In short: (§2)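 Heparinized whole blood from male or female donors free of aspirin/NSAIDs for 14 days, 1 mL aliquots pre-warmed 15 min at 37 °C, 5% CO2; compound in DMSO, duplicate wells; COX-2 induced by E. coli LPS added 4.5 h later, incubated 5 h; stopped on ice with 2 mM EGTA; plasma methanol-extracted, TXB2 by EIA; average of two donors.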

[13] = molecular target: T1, Prostaglandin G/H synthase 2 (Homo sapiens); test: In vitro average percent Inhibition of Prostaglandin G/H synthase 2 (COX-2) at a concentration of 10 uM determined in human whole blood by human whole blood assay; format: tissue-based
In short: as §2

[14] = molecular target: T2, Prostaglandin G/H synthase 1; test: In vitro average percent inhibition of human prostaglandin G/H synthase 1 (COX-1) at a concentration of 100 uM
In short: as §1, with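 “human” for “ovine”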

[15] = molecular target: T2, Prostaglandin G/H synthase 1; test: Compound was tested for in vitro inhibition of recombinant human Prostaglandin G/H synthase 1 (COX-1) by enzyme Assay
[16] = molecular target: T4, Prostaglandin G/H synthase 2; test: Compound was tested for the inhibition of recombinant human Prostaglandin G/H synthase 2 (COX-2) by enzyme Assay
[17] = molecular target: T2, Prostaglandin G/H synthase 1; test: In vitro average percent Inhibition of Prostaglandin G/H synthase 1 (COX-1) at a concentration of 100 uM determined in human whole blood assay by human whole blood (HWB) assay; format: tissue-based
[18] = molecular target: T1, Prostaglandin G/H synthase 2 (Homo sapiens); test: In vitro average percent Inhibition of Prostaglandin G/H synthase 2 (COX-2) at a concentration of 10 uM determined human whole blood by human whole blood (HWB) assay
In short: as §2

[19] = molecular target: T2, Prostaglandin G/H synthase 1; test: In vitro average percent Inhibition of […] Prostaglandin G/H synthase 1 (COX-1) at a concentration of 100 uM determined by human whole blood (HWB) assay
[20] = molecular target: T1, Prostaglandin G/H synthase 2 (Homo sapiens); test: In vitro average percent Inhibition of Prostaglandin G/H synthase 2(COX-2) at a concentration of 1 uM determined in human whole blood by human whole blood (HWB) assay; format: tissue-based
In short: as §2

[21] = molecular target: T1, Prostaglandin G/H synthase 2 (Homo sapiens); test: In vitro average percent Inhibition of Prostaglandin G/H synthase 2 (COX-2) at a concentration of 10 uM determined by human whole blood (HWB) assay
In short: as §2

[22] = molecular target: T2, Prostaglandin G/H synthase 1; test: In vitro average percent Inhibition of inhibition of Prostaglandin G/H synthase 1 (COX-1) at a concentration of 100 uM in human whole blood by human whole blood assay; format: tissue-based
[23] = molecular target: T4, Prostaglandin G/H synthase 2; test: Compound was tested for the inhibition of human Prostaglandin G/H synthase 2 (COX-2) in human whole blood; format: tissue-based
[24] = molecular target: T2, Prostaglandin G/H synthase 1; test: Compound was tested for in vitro Prostaglandin G/H synthase 1 (COX-1) idetermined in human whole blood by human whole blood assay; format: tissue-based
In short: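 Heparinised (20 U/mL) whole blood from non-fasted donors free of aspirin/NSAIDs for 14 days, 1 mL aliquots, pre-warmed 15 min at 37 °C, 5% CO2 on a rotating shaker. DMSO-diluted compound added in duplicate; incubation ended 30 min after A23187 by ice and 2 mM EGTA (final). Plasma methanol-extracted, TXB2 by EIA; average of two donors.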

T2 sequence (P23219 whole entry): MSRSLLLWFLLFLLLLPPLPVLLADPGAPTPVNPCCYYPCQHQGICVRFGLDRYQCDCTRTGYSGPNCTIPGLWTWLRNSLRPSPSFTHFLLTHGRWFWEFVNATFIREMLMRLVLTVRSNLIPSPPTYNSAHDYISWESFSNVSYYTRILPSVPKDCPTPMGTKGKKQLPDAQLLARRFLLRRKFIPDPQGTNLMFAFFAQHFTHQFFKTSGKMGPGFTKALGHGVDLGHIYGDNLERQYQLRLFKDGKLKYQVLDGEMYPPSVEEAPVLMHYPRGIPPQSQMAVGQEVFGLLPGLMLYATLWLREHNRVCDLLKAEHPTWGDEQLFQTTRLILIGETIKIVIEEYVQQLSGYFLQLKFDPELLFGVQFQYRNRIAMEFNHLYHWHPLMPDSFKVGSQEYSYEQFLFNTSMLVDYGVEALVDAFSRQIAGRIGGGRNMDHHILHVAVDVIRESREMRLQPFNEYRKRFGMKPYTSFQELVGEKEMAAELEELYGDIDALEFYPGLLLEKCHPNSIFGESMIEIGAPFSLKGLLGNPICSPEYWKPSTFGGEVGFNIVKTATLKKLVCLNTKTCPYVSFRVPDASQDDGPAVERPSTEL

| inhibition [3] | inhibition [4] | inhibition [6] | inhibition [7] | inhibition [14] | Compound | also measured |
| --- | --- | --- | --- | --- | --- | --- |
| 10% | 85% | 40% |  |  | Cc1cccc(C(=O)c2cc3c(cc2-c2ccc(S(C)(=O)=O)cc2)OCO3)c1 | inhibition [1]: 40%; inhibition [2]: 95%; inhibition [5]: 0% |
| 90% | 40% | 90% |  |  | CS(=O)(=O)c1ccc(-c2cc3c(cc2Cc2cc(F)cc(F)c2)OCO3)cc1 | inhibition [1]: 15%; inhibition [22]: 70%; inhibition [5]: 15% |

The remaining lines, values behind:

| Compound | inhibition [3] | inhibition [4] | inhibition [6] | inhibition [7] | inhibition [14] | also measured |
| --- | --- | --- | --- | --- | --- | --- |
| NS(=O)(=O)c1ccc(-c2cc3c(cc2Cc2ccccc2)OCO3)cc1 | 85% |  | 90% | 90% |  | IC50 [8]: 25 µM; inhibition [9]: 90%; IC50 [10]: 60 µM; IC50 [11]: 0.05 µM |
| CS(=O)(=O)c1ccc(-c2cc3c(cc2CCCc2ccccc2)OCO3)cc1 | 15% |  | 0% | 10% | 65% | inhibition [12]: 15%; inhibition [13]: 35% |
| CS(=O)(=O)c1ccc(-c2cc3c(cc2C=C2CCCCC2)OCO3)cc1 | 90% |  | 90% | 0% | 50% | IC50 [15]: > 100 µM; IC50 [16]: 0.07 µM |
| CS(=O)(=O)c1ccc(-c2ccccc2C=C2CCCCC2)cc1 |  |  |  |  |  | inhibition [17]: 60% |
| CS(=O)(=O)c1ccc(-c2ccccc2C(=O)c2cccc(F)c2)cc1 |  |  |  |  |  | inhibition [18]: 40%; inhibition [9]: 45% |
| CS(=O)(=O)c1ccc(-c2cc3c(cc2-c2cc(F)cc(F)c2)OCO3)cc1 |  |  |  |  |  | inhibition [19]: 65%; inhibition [20]: 0%; inhibition [21]: 35% |
| CS(=O)(=O)c1ccc(-c2cc3c(cc2Cc2ccccc2)OCO3)cc1 | 85% | 50% | 85% | 0% | 65% | IC50 [23]: 10 µM; IC50 [24]: 60 µM |

From ChEMBL document CHEMBL1145927 (J Med Chem, 2003)
